Reference: ChEMBL document CHEMBL4325889, “Natural products hybrids: 3,5,4'-Trimethoxystilbene-5,6,7-trimethoxyflavone chimeric analogs as potential cytotoxic agents against diverse human cancer cells” (Eur J Med Chem, 2019)
The source made the active and inactive calls. The rule behind the calls is not given here.

Experiments:
SNB-19 = assay: Growth inhibition of human SNB19 cells at 10 uM after 48 hrs by SRB assay relative to control; type: functional; conditions: SNB-19, 48 h, read-out: GI
How it was run: (§1)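 NCI screen against its human cancer cell line panel by the standard NCI protocol, SRB protein stain. Single dose of 10 μM. Percent growth inhibition versus control; values above 100% mean the cell population fell below the starting number. Each value is the mean of duplicates.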

HeLa [1] = assay: Induction of apoptosis in human HeLa cells assessed as early apoptotic cells after 24 hrs by Annexin V-FITC/propidium iodide staining based flow cytometry (reference value: 2.6%); type: functional
How it was run: (§2)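 HeLa human cervical cancer cells treated with increasing concentrations or for increasing incubation times. Cells stained with annexin V-FITC and propidium iodide and analysed by FACS. Gating: early apoptotic = annexin+/PI−, late apoptotic = annexin+/PI+.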

UACC-62 = assay: Growth inhibition of human UACC62 cells at 10 uM after 48 hrs by SRB assay relative to control; type: functional; conditions: UACC-62, 48 h, read-out: GI; how it was run: as §1
Malme-3M = assay: Growth inhibition of human MALME-3M cells at 10 uM after 48 hrs by SRB assay relative to control; type: functional; conditions: read-out: GI
How it was run: (§3)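 Screened at the National Cancer Institute by the standard NCI protocol using the sulforhodamine B assay, which measures cellular protein. Single dose of 10 µM. Result is percent growth inhibition; values above 100% mean cell number fell below the initial population. Values are the average of duplicates.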

A549 = assay: Growth inhibition of human A549 cells at 10 uM after 48 hrs by SRB assay relative to control; type: functional; conditions: A549, 48 h, read-out: GI; how it was run: as §3
NCI-H226 = assay: Growth inhibition of human NCI-H226 cells at 10 uM after 48 hrs by SRB assay relative to control; type: functional; conditions: NCI-H226, 48 h, read-out: GI; how it was run: as §3
HCT-116 = assay: Growth inhibition of human HCT116 cells at 10 uM after 48 hrs by SRB assay relative to control; type: functional; conditions: HCT-116, 48 h, read-out: GI; how it was run: as §3
786-0 = assay: Growth inhibition of human 786-0 cells at 10 uM after 48 hrs by SRB assay relative to control; type: functional; conditions: 786-0, 48 h, read-out: GI; how it was run: as §3
[2] = Cytotoxicity against human IOSE-80PC cells after 48 hrs by MTT assay; type: cell-based
How it was run: (§4)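 Normal human lung epithelial L132 and ovarian epithelial IOSE-80PC cells were tested by MTT viability assay, and IC50 was determined.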

HeLa [3] = assay: Induction of morphological changes in human HeLa cells assessed as chromatin condensation at 10 uM after 48 hrs by DAPI staining based fluorescence microscopic method; type: functional, cell-based
How it was run: (§5)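 HeLa cells exposed to 10 µM for 48 h, then stained with DAPI. Nuclear shape, size and density (bright condensed, fragmented chromatin, apoptotic bodies) examined by fluorescence microscopy under 358 nm excitation, against untreated control cells.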

HeLa [4] = assay: Induction of apoptosis in human HeLa cells assessed as late apoptotic cells at 2.5 uM by Annexin V-FITC/propidium iodide staining based flow cytometry (reference value: 6.9%); type: functional; how it was run: as §2
HeLa [5] = assay: Antiproliferative activity against human HeLa cells after 48 hrs by MTT assay; type: functional, cell-based
How it was run: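 HeLa cervical cancer cells, growth inhibition measured by MTT viability assay, and IC50 determined.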

SF-268 = assay: Growth inhibition of human SF268 cells at 10 uM after 48 hrs by SRB assay relative to control; type: functional; conditions: SF-268, 48 h, read-out: GI; how it was run: as §3
HOP-62 = assay: Growth inhibition of human HOP62 cells at 10 uM after 48 hrs by SRB assay relative to control; type: functional; conditions: HOP-62, 48 h, read-out: GI; how it was run: as §3
HeLa [6] = assay: Induction of morphological changes in human HeLa cells assessed as apoptotic body formation at 10 uM after 48 hrs by DAPI staining based fluorescence microscopic method; type: functional, cell-based; how it was run: as §5
HT-29 = assay: Growth inhibition of human HT-29 cells at 10 uM after 48 hrs by SRB assay relative to control; type: functional; conditions: HT-29, 48 h, read-out: GI; how it was run: as §3
MDA-MB-435 = assay: Growth inhibition of human MDA-MB-435 cells at 10 uM after 48 hrs by SRB assay relative to control; type: functional; conditions: MDA-MB-435, 48 h, read-out: GI; how it was run: as §3
HeLa [7] = assay: Induction of apoptosis in human HeLa cells assessed as live cells at 2.5 uM by Annexin V-FITC/propidium iodide staining based flow cytometry (reference value: 85.2%); type: functional; how it was run: as §2
HeLa [8] = assay: Induction of apoptosis in human HeLa cells assessed as early apoptotic cells after 12 hrs by Annexin V-FITC/propidium iodide staining based flow cytometry (reference value: 2.6%); type: functional; how it was run: as §2
COLO 205 = assay: Growth inhibition of human COLO205 cells at 10 uM after 48 hrs by SRB assay relative to control; type: functional; conditions: COLO 205, 48 h, read-out: GI; how it was run: as §3
L132 = assay: Cytotoxicity against human L-132 cells after 48 hrs by MTT assay; type: cell-based; conditions: L132, 48 h; how it was run: as §4
KM12 = assay: Growth inhibition of human KM12 cells at 10 uM after 48 hrs by SRB assay relative to control; type: functional; conditions: KM12, 48 h, read-out: GI; how it was run: as §3
UO-31 = assay: Growth inhibition of human UO31 cells at 10 uM after 48 hrs by SRB assay relative to control; type: functional; conditions: UO-31, 48 h, read-out: GI; how it was run: as §1
HeLa [9] = assay: Induction of apoptosis in human HeLa cells assessed as necrotic cells after 48 hrs by Annexin V-FITC/propidium iodide staining based flow cytometry (reference value: 0.9%); type: functional; how it was run: as §2
SN12C = assay: Growth inhibition of human SN12C cells at 10 uM after 48 hrs by SRB assay relative to control; type: functional; conditions: read-out: GI; how it was run: as §3
OVCAR-8 = assay: Growth inhibition of human OVCAR8 cells at 10 uM after 48 hrs by SRB assay relative to control; type: functional; conditions: OVCAR-8, 48 h, read-out: GI; how it was run: as §3
HeLa [10] = assay: Induction of apoptosis in human HeLa cells assessed as live cells at 5 uM by Annexin V-FITC/propidium iodide staining based flow cytometry (reference value: 85.2%); type: functional; how it was run: as §2
HCT-15 = assay: Growth inhibition of human HCT15 cells at 10 uM after 48 hrs by SRB assay relative to control; type: functional; conditions: HCT-15, 48 h, read-out: GI; how it was run: as §3
NCI-H460 = assay: Growth inhibition of human NCI-H460 cells at 10 uM after 48 hrs by SRB assay relative to control; type: functional; conditions: NCI-H460, 48 h, read-out: GI; how it was run: as §3
NCI-H322M = assay: Growth inhibition of human NCI-H322M cells at 10 uM after 48 hrs by SRB assay relative to control; type: functional; conditions: read-out: GI; how it was run: as §3
HeLa [11] = assay: Induction of apoptosis in human HeLa cells assessed as necrotic cells at 10 uM by Annexin V-FITC/propidium iodide staining based flow cytometry (reference value: 2.2%); type: functional; how it was run: as §2
TK-10 = assay: Growth inhibition of human TK10 cells at 10 uM after 48 hrs by SRB assay relative to control; type: functional; conditions: TK-10, 48 h, read-out: GI; how it was run: as §1
ACHN = assay: Growth inhibition of human ACHN cells at 10 uM after 48 hrs by SRB assay relative to control; type: functional; conditions: read-out: GI; how it was run: as §3

SMILES | inhibition of growth at 10 µM (SNB-19) | inhibition of growth at 10 µM (UACC-62) | inhibition of growth at 10 µM (Malme-3M) | inhibition of growth at 10 µM (A549) | inhibition of growth at 10 µM (NCI-H226) | inhibition of growth at 10 µM (HCT-116) | inhibition of growth at 10 µM (786-0) | IC50 [2] | inhibition of growth at 10 µM (SF-268) | inhibition of growth at 10 µM (HOP-62) | inhibition of growth at 10 µM (HT-29) | inhibition of growth at 10 µM (MDA-MB-435) | inhibition of growth at 10 µM (COLO 205) | IC50 (L132) | inhibition of growth at 10 µM (KM12) | inhibition of growth at 10 µM (UO-31) | inhibition of growth at 10 µM (SN12C) | inhibition of growth at 10 µM (OVCAR-8) | inhibition of growth at 10 µM (HCT-15) | inhibition of growth at 10 µM (NCI-H460) | other results
COc1cc(NC(=O)c2cccc(-c3cc(=O)c4c(OC)c(OC)c(OC)cc4o3)c2)cc(OC)c1OC | 43.7% | 49.5% | 43.6% | 56.5% | 41.5% | 51.4% | 68.2% | 67.6 µM | 32.9% | 62.5% | 69% | 93.6% | 55.7% | > 100 µM | 54.2% | 79.1% | 54.1% | 69.1% | 59.3% | 70% | Activity (HeLa [1]): 13.4%; Activity (HeLa [3]): Active; Activity (HeLa [4]): 6.8%; Activity (HeLa [5]): Active; Activity (HeLa [6]): Active; Activity (HeLa [7]): 79%; Activity (HeLa [8]): 4.2%; Activity (HeLa [9]): 3.7%; Activity (HeLa [10]): 59.4%; inhibition of growth at 10 µM (NCI-H322M): 30.5%; Activity (HeLa [11]): 12.6%; inhibition of growth at 10 µM (TK-10): 30.6%; inhibition of growth at 10 µM (ACHN): 43.3%
COc1cc2oc(-c3cccc(NC(=O)c4ccc5c(c4)OCO5)c3)cc(=O)c2c(OC)c1OC | 54.4% | 50% | 23.6% | 48.7% | 34.3% | 64.5% | 80.5% | > 100 µM | 51.9% | 45.6% | 70.6% | 46.7% | 31.9% | 55 µM | 48.7% | 75.8% | 57.9% | 53.7% | 67.9% | 72.8% | inhibition of growth at 10 µM (NCI-H322M): 56.5%; inhibition of growth at 10 µM (TK-10): 38.4%; inhibition of growth at 10 µM (ACHN): 52.2%
